{
  "source": "paper PMC8092417",
  "about": "(Anti-cancer drugs, 2020)",
  "key": {"MDA-MB-231 cells [1]": {"test_system": "MDA-MB-231 cells", "assay": "Crystal violet staining, cells remaining / viability dose-response", "assay_type": "cell-based, human", "summary_of_the_method": "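Cells were plated at 5,000/well in 5% charcoal-stripped DMEM for 48 h, then exposed to test compound or DMSO vehicle for 72 h at 37 °C, 5% CO2. They were fixed with glutaraldehyde for 20 min and stained for 20 min with 0.1% crystal violet in 90% methanol. After overnight drying, cells were lysed in 33% acetic acid and read at 620 nm. Signal was normalized to DMSO and plotted as dose-response.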"}, "TU-BcX-2K1 tumors": {"test_system": "TU-BcX-2K1 tumors", "assay": "qRT-PCR of ex vivo treated PDX tumor pieces", "assay_type": "cell-based, human", "conditions": "TU-BcX-2K1 tumor pieces, 1 μM, 72 hours"}, "TU-BcX-4IC explants": {"test_system": "TU-BcX-4IC explants", "assay": "Western blot of treated PDX tumor explants", "assay_type": "cell-based, human", "conditions": "24 hours"}, "PDGFRB": {"molecular_target": "PDGFRB (Homo sapiens, UniProt P09619)", "sequence (P09619 33-1106)": "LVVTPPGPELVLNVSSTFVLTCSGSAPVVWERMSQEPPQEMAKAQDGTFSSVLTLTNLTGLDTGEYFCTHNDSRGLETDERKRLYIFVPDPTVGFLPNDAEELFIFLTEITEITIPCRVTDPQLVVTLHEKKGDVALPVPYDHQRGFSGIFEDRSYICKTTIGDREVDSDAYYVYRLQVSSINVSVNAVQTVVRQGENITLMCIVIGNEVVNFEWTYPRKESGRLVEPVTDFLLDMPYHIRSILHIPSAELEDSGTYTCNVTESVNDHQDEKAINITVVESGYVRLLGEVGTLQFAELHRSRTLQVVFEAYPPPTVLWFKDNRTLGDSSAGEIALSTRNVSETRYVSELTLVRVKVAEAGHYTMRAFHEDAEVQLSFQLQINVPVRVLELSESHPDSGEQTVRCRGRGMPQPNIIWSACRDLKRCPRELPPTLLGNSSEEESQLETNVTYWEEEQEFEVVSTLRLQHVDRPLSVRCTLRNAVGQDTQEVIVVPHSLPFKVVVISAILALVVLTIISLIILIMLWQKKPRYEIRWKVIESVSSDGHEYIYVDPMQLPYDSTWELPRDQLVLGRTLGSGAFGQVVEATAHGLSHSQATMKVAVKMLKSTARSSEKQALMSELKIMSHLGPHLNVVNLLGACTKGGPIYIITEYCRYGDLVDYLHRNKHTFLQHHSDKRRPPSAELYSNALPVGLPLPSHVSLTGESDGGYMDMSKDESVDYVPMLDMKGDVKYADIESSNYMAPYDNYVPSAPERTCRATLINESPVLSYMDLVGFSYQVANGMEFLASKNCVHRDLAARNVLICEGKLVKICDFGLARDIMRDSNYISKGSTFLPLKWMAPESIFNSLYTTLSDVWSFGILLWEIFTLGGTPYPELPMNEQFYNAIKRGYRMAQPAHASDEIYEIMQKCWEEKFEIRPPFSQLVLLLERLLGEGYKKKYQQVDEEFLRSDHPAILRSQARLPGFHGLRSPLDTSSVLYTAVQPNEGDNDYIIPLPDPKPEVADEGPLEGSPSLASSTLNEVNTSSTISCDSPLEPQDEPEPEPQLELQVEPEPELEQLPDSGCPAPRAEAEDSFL", "assay": "Kinase inhibition assay", "assay_type": "biochemical", "conditions": "1 μM"}, "[2]": {"test_system": "HLA+CD44+CD24- cancer stem cells of TU-BcX-4IC-implanted mice", "assay": "Flow cytometry for circulating cancer stem cells in peripheral blood", "assay_type": "in vivo, SCID/Beige mice", "conditions": "25 mg/kg bid, vs DMSO vehicle", "summary_of_the_method": "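Female SCID/Beige mice (n=5/group) carried TU-BcX-4IC tumor implants (3 × 3 mm) in the mammary fat pads and received i.p. test compound or DMSO vehicle twice daily for 15 days. Intracardiac blood was stored in EDTA […], RBC-lysed ([…] NH4Cl, pH 7.2–7.4), Fc-blocked, and stained with anti-human CD24, EpCAM and CD44. At least 5000 events were analyzed; n=4 mice/group; mean ± SEM.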"}, "TU-BcX-4IC cells [3]": {"test_system": "TU-BcX-4IC cells", "assay": "Phalloidin immunofluorescence with morphometric quantification", "assay_type": "cell-based, human", "conditions": "1 μM, 72 hours"}, "TU-BcX-4IC PDX model": {"test_system": "TU-BcX-4IC PDX model", "assay": "In vivo treatment of TU-BcX-4IC implants, tumor growth and metastasis", "parameters": "species or system SCID/Beige mice", "conditions": "25 mg/kg bid intraperitoneally, 15 days, vs DMSO vehicle", "summary_of_the_method": "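Female SCID/Beige mice (5/group) received bilateral mammary fat pad implants of TU-BcX-4IC tumour pieces (3 × 3 mm). Twice-daily intraperitoneal dosing with test compound or DMSO vehicle began 24 h after implantation. At sacrifice, lungs and livers were formalin-fixed, paraffin-embedded, sectioned and H&E-stained. Lesion area and number per section were quantified.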"}, "MDA-MB-231 cells [4]": {"test_system": "MDA-MB-231 cells", "assay": "qRT-PCR of epithelial and mesenchymal genes", "assay_type": "cell-based, human", "conditions": "MDA-MB-231, 1 μM, 72 hours", "summary_of_the_method": "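MDA-MB-231 cells in 5% charcoal-stripped DMEM were pre-exposed for 72 h to test compound (1 μM) or DMSO. RNA was then isolated and gene expression measured by quantitative real-time PCR.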"}, "RET": {"molecular_target": "RET (Homo sapiens, UniProt P07949)", "sequence (P07949 29-1114)": "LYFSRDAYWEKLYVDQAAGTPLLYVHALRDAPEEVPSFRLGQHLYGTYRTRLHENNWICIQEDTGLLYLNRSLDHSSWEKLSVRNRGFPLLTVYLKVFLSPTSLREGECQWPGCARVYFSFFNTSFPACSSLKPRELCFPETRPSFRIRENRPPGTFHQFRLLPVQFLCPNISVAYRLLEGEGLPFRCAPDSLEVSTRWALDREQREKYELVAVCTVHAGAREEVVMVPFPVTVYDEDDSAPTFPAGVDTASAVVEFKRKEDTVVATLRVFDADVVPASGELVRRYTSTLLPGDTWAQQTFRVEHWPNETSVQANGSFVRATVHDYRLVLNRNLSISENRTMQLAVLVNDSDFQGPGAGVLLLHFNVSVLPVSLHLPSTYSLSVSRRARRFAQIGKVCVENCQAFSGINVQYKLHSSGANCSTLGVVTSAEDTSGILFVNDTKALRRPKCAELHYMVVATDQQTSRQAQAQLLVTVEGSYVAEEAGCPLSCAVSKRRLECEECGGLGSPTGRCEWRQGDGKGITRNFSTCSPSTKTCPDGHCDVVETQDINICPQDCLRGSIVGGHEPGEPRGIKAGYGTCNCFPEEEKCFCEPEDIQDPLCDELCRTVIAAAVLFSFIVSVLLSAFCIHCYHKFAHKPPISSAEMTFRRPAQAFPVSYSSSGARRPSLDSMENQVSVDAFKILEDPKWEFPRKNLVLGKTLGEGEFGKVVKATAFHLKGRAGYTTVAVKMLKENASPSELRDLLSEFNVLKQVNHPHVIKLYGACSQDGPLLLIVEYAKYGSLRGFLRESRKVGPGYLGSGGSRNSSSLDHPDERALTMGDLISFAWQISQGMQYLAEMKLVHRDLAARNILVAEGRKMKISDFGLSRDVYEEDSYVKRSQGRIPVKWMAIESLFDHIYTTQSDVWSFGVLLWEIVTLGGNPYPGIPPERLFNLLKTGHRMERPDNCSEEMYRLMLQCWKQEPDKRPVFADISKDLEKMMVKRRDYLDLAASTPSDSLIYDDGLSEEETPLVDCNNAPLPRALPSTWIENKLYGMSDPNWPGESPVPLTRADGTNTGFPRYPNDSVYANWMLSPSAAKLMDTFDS", "assay": "Kinase inhibition assay", "assay_type": "biochemical", "conditions": "1 μM"}, "BRSK2": {"molecular_target": "BRSK2 (Homo sapiens, UniProt Q8IWQ3)", "sequence (Q8IWQ3 whole entry)": "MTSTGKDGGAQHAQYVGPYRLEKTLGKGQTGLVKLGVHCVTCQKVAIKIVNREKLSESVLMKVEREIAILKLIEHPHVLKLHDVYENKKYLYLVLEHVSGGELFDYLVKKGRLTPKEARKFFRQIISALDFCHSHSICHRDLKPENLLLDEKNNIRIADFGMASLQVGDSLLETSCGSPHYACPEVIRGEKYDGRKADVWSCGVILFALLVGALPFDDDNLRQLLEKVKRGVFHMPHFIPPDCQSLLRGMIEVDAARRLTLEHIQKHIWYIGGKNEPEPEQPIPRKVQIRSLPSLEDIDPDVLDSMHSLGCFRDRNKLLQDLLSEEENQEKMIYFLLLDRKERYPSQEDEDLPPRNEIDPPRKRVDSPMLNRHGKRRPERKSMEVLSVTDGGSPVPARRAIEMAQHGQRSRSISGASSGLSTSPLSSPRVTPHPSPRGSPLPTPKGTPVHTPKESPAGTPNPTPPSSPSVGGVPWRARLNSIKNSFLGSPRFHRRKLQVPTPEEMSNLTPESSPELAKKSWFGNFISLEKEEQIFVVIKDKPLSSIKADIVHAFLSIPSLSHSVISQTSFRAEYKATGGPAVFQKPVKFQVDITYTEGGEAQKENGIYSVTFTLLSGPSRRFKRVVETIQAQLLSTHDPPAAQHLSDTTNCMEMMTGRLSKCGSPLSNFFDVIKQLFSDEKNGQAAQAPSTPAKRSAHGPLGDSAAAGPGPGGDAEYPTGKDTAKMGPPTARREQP", "assay": "Kinase inhibition assay", "assay_type": "biochemical", "conditions": "1 μM"}, "TU-BcX-4IC cells [5]": {"test_system": "TU-BcX-4IC cells", "assay": "qRT-PCR of epithelial and mesenchymal genes", "assay_type": "cell-based, human", "conditions": "1 μM, 72 hours", "summary_of_the_method": "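Cells were treated 72 h with test compound (1 μM) or DMSO. Total RNA was column-isolated and checked for quantity and quality by absorbance (260, 280 nm). Then 2 μg total RNA was reverse-transcribed and gene expression measured by qRT-PCR.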"}, "TU-BcX-49S tumors": {"test_system": "TU-BcX-49S tumors", "assay": "qRT-PCR of ex vivo treated PDX tumor pieces", "assay_type": "cell-based, human", "conditions": "TU-BcX-49S tumor pieces, 1 μM, 72 hours"}},
  "data": [
    {"smiles": "C[C@@H](Oc1cc(-n2cnc3ccc(NC(=O)NC(C)(C)C)cc32)sc1C(N)=O)c1ccccc1Cl", "note": "[GSK346294A]", "values": [
      {"measurement": "IC50", "setting": "MDA-MB-231 cells [1]; Homo sapiens, MDA-MB-231, 72 h, read-out: IC-50, number of cells remaining", "result": 50, "unit": "µM"},
      {"measurement": "Number of cells remaining compared to DMSO controls", "setting": "MDA-MB-231 cells [1]; MDA-MB-231, 1 μM, 72 hours", "result": "decreased the number of cells remaining"},
      {"measurement": "CD24 mRNA expression", "setting": "TU-BcX-2K1 tumors", "result": "increased CD24 expression"},
      {"measurement": "CDH1 mRNA expression", "setting": "TU-BcX-2K1 tumors", "result": "increased epithelial markers CDH1 mRNA expression"},
      {"measurement": "CDH1 protein expression", "setting": "TU-BcX-4IC explants", "result": "increased CDH1 protein"},
      {"measurement": "MMP9 protein expression", "setting": "TU-BcX-4IC explants", "result": "suppressed the mesenchymal-associated proteins MMP9 and ZEB1"},
      {"measurement": "ZEB1 protein expression", "setting": "TU-BcX-4IC explants", "result": "suppressed the mesenchymal-associated proteins MMP9 and ZEB1"},
      {"measurement": "Activity against PDGFRB", "setting": "PDGFRB", "result": "moderate activity"},
      {"measurement": "CSC populations in peripheral blood", "setting": "[2]", "result": "suppressed the CSC populations in the peripheral blood of mice implanted with TU-BcX-4IC tumors, although not significantly"},
      {"measurement": "Nuclear area fraction", "setting": "TU-BcX-4IC cells [3]", "result": "most significantly reduced nuclear area fraction"},
      {"measurement": "Total cell area", "setting": "TU-BcX-4IC cells [3]", "result": "largest overall areas"},
      {"measurement": "Area of liver metastases per section", "setting": "TU-BcX-4IC PDX model", "result": "minimally suppressed the area of liver metastases"},
      {"measurement": "Area of lung metastases per section", "setting": "TU-BcX-4IC PDX model", "result": "did not affect the area of lung metastases"},
      {"measurement": "Growth of the primary tumor", "setting": "TU-BcX-4IC PDX model", "result": "did not affect growth of the tumor"},
      {"measurement": "Metastasis to lungs and livers, overall", "setting": "TU-BcX-4IC PDX model", "result": "did not effectively suppress metastasis"},
      {"measurement": "Number of liver metastases per section", "setting": "TU-BcX-4IC PDX model", "result": "minimally suppressed"},
      {"measurement": "Number of metastases per lung section", "setting": "TU-BcX-4IC PDX model", "result": "minimally reduce the overall number of metastases per lung section"},
      {"measurement": "MMP9 mRNA expression", "setting": "MDA-MB-231 cells [4]", "result": "downregulated MMP9 expression, but not significantly"},
      {"measurement": "cFOS mRNA expression", "setting": "MDA-MB-231 cells [4]", "result": "suppressive effects in all three TNBC cell lines, although not significantly"},
      {"measurement": "Activity against RET", "setting": "RET", "result": "moderate activity"},
      {"measurement": "Activity against BRSK2", "setting": "BRSK2", "result": "moderate activity"},
      {"measurement": "MMP9 mRNA expression", "setting": "TU-BcX-4IC cells [5]", "result": "Neither GSK346294A nor GSK448459A affected MMP9 expression"},
      {"measurement": "ZEB1 mRNA expression", "setting": "TU-BcX-4IC cells [5]", "result": "suppressed ZEB1 expression in TU-BcX-4IC cells albeit not significantly"},
      {"measurement": "cFOS mRNA expression", "setting": "TU-BcX-4IC cells [5]", "result": "suppressive effects in all three TNBC cell lines, although not significantly"},
      {"measurement": "CDH1 mRNA expression", "setting": "TU-BcX-49S tumors", "result": "increased epithelial markers CDH1 mRNA expression"}
    ]}
  ]
}
